This note sets out measurements from ChEMBL document CHEMBL2311400, “Synthesis and biological evaluation of 4-(aminomethyl)-1-hydroxypyrazole analogues of muscimol as γ-aminobutyric acid(a) receptor agonists” (J Med Chem, 2013).

What all share (format): cell-based
The target in experiment [1] is T1, Gamma-aminobutyric acid receptor subunit rho-1 (Homo sapiens, UniProt P24046). Nature of the experiment: Agonist activity at human GABAA rho1 receptor expressed in TSA201 cells after 1 min by FLIPR assay relative to GABA. An outline of the steps:
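tsA201 cells transfected with 5 μg human ρ1 cDNA, then plated on poly-D-lysine plates for 16–24 h. Loaded with FLIPR membrane potential blue dye in Krebs buffer (pH 7.4), 30 min at 37 °C. Emission at 560 nm (excitation 530 nm) recorded before and up to 1 min after agonist addition. Curves fitted from ΔFU; duplicate, at least three times.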

Experiment [2] deals with T2, GABA-A receptor; alpha-1/beta-2/gamma-2 (Homo sapiens, UniProt P14867+P18507+P47870).
T2 sequence (P14867 whole entry): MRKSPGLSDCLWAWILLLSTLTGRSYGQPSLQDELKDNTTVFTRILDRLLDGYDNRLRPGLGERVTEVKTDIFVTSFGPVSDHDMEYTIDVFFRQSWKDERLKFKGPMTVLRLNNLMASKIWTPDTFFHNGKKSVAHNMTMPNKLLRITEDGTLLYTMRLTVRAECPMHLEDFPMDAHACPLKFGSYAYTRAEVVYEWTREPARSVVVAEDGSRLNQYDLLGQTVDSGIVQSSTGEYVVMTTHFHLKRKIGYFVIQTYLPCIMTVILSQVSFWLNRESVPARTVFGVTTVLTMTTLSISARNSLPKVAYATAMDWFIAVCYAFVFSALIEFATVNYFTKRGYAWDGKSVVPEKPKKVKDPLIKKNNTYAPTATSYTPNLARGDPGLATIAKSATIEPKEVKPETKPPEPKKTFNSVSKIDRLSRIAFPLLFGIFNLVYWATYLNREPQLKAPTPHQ
T2 sequence (P47870 whole entry): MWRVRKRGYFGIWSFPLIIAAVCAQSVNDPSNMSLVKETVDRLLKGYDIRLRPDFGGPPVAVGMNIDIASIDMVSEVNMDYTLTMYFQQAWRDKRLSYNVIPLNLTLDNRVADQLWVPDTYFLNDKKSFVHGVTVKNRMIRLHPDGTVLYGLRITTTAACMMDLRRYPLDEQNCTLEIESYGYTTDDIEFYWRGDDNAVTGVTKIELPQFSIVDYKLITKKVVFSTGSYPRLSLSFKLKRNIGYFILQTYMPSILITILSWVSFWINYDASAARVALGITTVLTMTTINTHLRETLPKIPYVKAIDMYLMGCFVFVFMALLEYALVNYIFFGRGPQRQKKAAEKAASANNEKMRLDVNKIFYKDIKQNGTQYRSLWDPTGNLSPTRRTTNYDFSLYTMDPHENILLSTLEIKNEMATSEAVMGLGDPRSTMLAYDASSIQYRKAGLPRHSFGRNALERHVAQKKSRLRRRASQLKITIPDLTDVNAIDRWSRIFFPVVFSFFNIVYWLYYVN
T2 sequence (P18507 whole entry): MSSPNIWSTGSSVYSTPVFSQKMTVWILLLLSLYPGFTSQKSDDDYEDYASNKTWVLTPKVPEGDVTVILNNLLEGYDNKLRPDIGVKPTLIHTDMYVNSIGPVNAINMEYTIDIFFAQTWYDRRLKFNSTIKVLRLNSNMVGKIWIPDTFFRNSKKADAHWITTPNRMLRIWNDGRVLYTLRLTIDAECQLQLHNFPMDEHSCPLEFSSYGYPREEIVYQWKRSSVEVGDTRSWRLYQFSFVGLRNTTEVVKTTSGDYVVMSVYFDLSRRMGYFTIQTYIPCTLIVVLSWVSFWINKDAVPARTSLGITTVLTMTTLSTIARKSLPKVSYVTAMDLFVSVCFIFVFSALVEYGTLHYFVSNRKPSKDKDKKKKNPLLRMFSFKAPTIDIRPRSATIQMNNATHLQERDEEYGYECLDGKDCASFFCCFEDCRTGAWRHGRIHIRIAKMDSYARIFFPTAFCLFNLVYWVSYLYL
Nature of the experiment: Agonist activity at human GABAA alpha1beta2gamma2S receptor expressed in TSA201 cells after 1 min by FLIPR assay. An outline of the steps: (§1)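 tsA201 cells transfected with 1 μg α (1, 2, 3 or 5), 1 μg β2 and 3 μg γ2S cDNA (Polyfect). Cells replated onto poly-D-lysine plates and assayed 16–24 h later. Loaded with FMP blue dye in Krebs buffer pH 7.4 for 30 min at 37 °C.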

The target of experiment [3] is T1, Gamma-aminobutyric acid receptor subunit rho-1. Nature of the experiment: Agonist activity at human GABAA rho1 receptor expressed in HEK293 cells by patch clamp electrophysiology assay. An outline of the steps: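 Human ρ1 (pCDNA3) co-transfected with a GFP plasmid into HEK 293 cells. Whole-cell voltage clamp at −60 mV, 40–72 h after transfection, room temperature (20–22 °C). Extracellular solution pH 7.35; intrapipette solution with KCl 140 mM, EGTA 10 mM, MgATP 2 mM, pH 7.3.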

The target of experiment [4] is T2, GABA-A receptor; alpha-1/beta-2/gamma-2. Nature of the experiment: Agonist activity at human GABAA alpha1beta2gamma2S receptor expressed in HEK293 cells by patch clamp electrophysiology assay.
The target of experiment [5] is T3, GABA A receptor alpha-3/beta-2/gamma-2 (Homo sapiens, UniProt P18507+P34903+P47870).
T3 sequence (P47870 whole entry): T2 sequence (P47870 whole entry)
T3 sequence (P18507 whole entry): T2 sequence (P18507 whole entry)
T3 sequence (P34903 whole entry): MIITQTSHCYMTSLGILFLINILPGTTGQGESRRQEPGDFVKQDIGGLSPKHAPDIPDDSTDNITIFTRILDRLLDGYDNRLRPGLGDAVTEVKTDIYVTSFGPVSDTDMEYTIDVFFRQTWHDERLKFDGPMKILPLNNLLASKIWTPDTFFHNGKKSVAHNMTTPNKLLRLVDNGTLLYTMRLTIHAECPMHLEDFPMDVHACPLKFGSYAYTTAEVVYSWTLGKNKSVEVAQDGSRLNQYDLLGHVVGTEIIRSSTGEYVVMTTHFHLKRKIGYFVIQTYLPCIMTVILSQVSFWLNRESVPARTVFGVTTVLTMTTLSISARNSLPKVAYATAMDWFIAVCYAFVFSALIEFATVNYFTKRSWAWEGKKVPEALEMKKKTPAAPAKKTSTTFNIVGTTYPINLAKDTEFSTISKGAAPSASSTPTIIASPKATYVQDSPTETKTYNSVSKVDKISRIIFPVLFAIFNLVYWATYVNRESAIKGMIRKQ
Nature of the experiment: Agonist activity at human GABAA alpha3beta2gamma2S receptor expressed in TSA201 cells after 1 min by FLIPR assay. An outline of the steps:
as §1

The target of experiment [6] is GABA-A receptor; alpha-1/beta-2/gamma-2 (Homo sapiens) (UniProt P14867+P47870+P18507). Nature of the experiment: Agonist activity at human GABAA alpha1beta2gamma2S receptor expressed in TSA201 cells after 1 min by FLIPR assay relative to GABA. An outline of the steps: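 tsA201 cells transfected with 1 μg α (1, 2, 3 or 5), 1 μg β2 and 3 μg γ2S cDNA (Polyfect). Cells replated onto poly-D-lysine plates and assayed 16–24 h later. Loaded with FMP blue dye in Krebs buffer pH 7.4 for 30 min at 37 °C. Fluorescence (ex 530/em 560 nm) read before and up to 1 min after agonist addition. ΔFU concentration-response curves; duplicate, ≥3 experiments.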

T1 sequence (P24046 whole entry): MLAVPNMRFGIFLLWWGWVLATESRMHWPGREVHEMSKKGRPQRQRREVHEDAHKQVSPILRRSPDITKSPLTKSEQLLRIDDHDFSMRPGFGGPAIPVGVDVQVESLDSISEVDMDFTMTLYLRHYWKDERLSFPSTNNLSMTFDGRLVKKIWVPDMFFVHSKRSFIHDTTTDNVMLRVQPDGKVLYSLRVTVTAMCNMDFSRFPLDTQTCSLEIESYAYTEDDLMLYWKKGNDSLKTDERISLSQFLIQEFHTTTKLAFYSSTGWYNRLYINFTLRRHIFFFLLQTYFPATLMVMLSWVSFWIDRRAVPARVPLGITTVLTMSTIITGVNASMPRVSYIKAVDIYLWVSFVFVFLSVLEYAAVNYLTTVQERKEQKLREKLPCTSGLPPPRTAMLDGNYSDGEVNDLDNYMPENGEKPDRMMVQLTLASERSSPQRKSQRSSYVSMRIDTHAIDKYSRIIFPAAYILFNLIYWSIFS

On to `NCc1cnn(O)c1`, for which the Rmax in experiment [1] and in experiment [6] was 77% throughout. Besides, the EC50 in experiment [2] was found to be 13 µM; in experiment [3], 55 µM; in experiment [4], 19 µM; in experiment [5], 5.6 µM.
